Measurements taken from paper PMC10141526 (The Journal of Biological Chemistry, 2023).

Assays:
[1] = tested on: CD18; assay: Flow cytometry, surface expression of CD18 after Mn2+ activation; type: cell-based, mouse (NOD, BALB/c)
Outline: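 Density-medium-purified PBMC from NOD and BALB/c mice, unactivated or Mn2+-activated, stained for CD4, CD40, CD18, CD11a and CD11b against isotype controls; 1 to 3 × 10^5 cells per stain. Lymphocytes gated as CD4hi, CD4lo (Th40) or CD4-negative, then CD18hi and CD18lo populations scored. One-way ANOVA with Tukey's multiple comparisons test.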

[2] = tested on: CD154; assay: Flow cytometry, surface expression of CD154 after Mn2+ activation; type: cell-based, mouse (NOD, BALB/c); settings: PBMC and spleen, Mn2+ 30 min
[3] = tested on: CD69; assay: Flow cytometry, surface expression of CD69 after Mn2+ activation; type: cell-based, mouse (NOD, BALB/c); settings: PBMC and spleen, Mn2+ 30 min
[4] = tested on: CD11a; assay: Flow cytometry, surface expression of CD11a after Mn2+ activation; type: cell-based, mouse (NOD, BALB/c)
Outline: (§1)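 NOD and BALB/c PBMC, isolated over density medium and used without further purification, were stained with or without Mn2+ activation for CD4, CD40, CD18, CD11a and CD11b, with isotype controls (1 to 3 × 10^5 cells per stain). Flow cytometry, lymphocyte gate split into CD4hi (conventional CD4), CD4lo (Th40) and CD4-negative cells. CD11a or CD11b surface expression compared ± Mn2+.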

[5] = tested on: CD25; assay: Flow cytometry, surface expression of CD25 after Mn2+ activation; type: cell-based, mouse (NOD, BALB/c); settings: PBMC and spleen, Mn2+ 30 min
[6] = tested on: CD11b; assay: Flow cytometry, surface expression of CD11b after Mn2+ activation; type: cell-based, mouse (NOD, BALB/c)
Outline: as §1

[7] = tested on: CD40; assay: Flow cytometry, surface expression of CD40 after Mn2+ activation; type: cell-based, mouse (NOD, BALB/c)
Outline: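 Flow cytometry on unfractionated PBMC from NOD and BALB/c mice ± Mn2+ activation, stained for CD4, CD40, CD18, CD11a and CD11b with isotype controls (1 to 3 × 10^5 cells). CD40 assessed in CD4hi, CD4lo (Th40) and CD4-negative subsets of the lymphocyte gate, read as overall mean fluorescence intensity. Two-tailed t test.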

[8] = tested on: CD11a; assay: Control immunoprecipitation; type: binding, mouse (NOD); settings: NOD cell lysates; OVA-pep IP, control for KGYY15
[9] = tested on: CD11b; assay: Control immunoprecipitation; type: binding, mouse (NOD); settings: NOD cell lysates; OVA-pep IP, control for KGYY15
[10] = tested on: CD18; assay: Control immunoprecipitation; type: binding, mouse (NOD); settings: NOD cell lysates; OVA-pep IP, control for KGYY15
[11] = molecular target: FITC-conjugated mouse KGYY15 (mouse); assay: flow cytometry on cells
[12] = tested on: integrin αMβ2 (CD11b/CD18); settings: cited from earlier work
[13] = tested on: integrin αIIbβ3; settings: cited from earlier work
[14] = tested on: integrin α5β1 (CD49e/CD29); settings: cited from earlier work
[15] = PBMC conventional CD4 T cells, both strains
[16] = PBMC, BALB/c Th40, NOD Th40 and CD4-negative cells
[17] = spleen cells, two mouse strains
[18] = PBMC, any cell type, either strain

Which results are given for `[Mn+2]` [Mn^2+, manganese divalent ions]?
surface expression of CD18 [1, 15]: did not change surface expression of CD40 or CD18; CD18hi population [1, 16]: decrease in the CD18^hi population; CD18lo population [1, 16]: corresponding increase in the CD18^lo population; surface expression of CD18 [1, 17]: did not reveal any change; surface expression of CD154 [2]: None of the three molecules was affected; surface expression of CD69 [3]: None of the three molecules was affected; surface expression of CD11a [4, 18]: no change; surface expression of CD11a [4, 17]: did not reveal any change; surface expression of CD25 [5]: None of the three molecules was affected; surface expression of CD11b [6, 18]: no change; surface expression of CD11b [6, 17]: did not reveal any change; surface expression of CD40 [7, 15]: did not change surface expression of CD40 or CD18; percentage of cells expressing CD40 on surface ([7]; PBMC, NOD and BALB/c): did not increase the percentage of cells expressing CD40; intensity of CD40 surface expression [7, 16]: significantly elevated; surface expression of CD40 [7, 17]: did not reveal any change

With “OVA-peptide: unrelated peptide, the 17-amino-acid OVA (323–339) peptide, control for KGYY15 (KISQAVHAAHAEINEAG; UniProt P01012 323-339, looked up, fragment)” as the molecule, how does the “immunoprecipitation of CD11a (control)” value [8] read?
The value was “No CD11a, CD11b, or CD18 was immunoprecipitated”.

What about the “immunoprecipitation of CD11b (control)” value [9] of the same molecule?
Its value is “No CD11a, CD11b, or CD18 was immunoprecipitated”.

What about the “immunoprecipitation of CD18 (control)” value [10] of the same molecule?
The value was “No CD11a, CD11b, or CD18 was immunoprecipitated”.

With “recombinant CD11a/CD18 (R&D Systems cat# 3868-AV-050) (from UniProt P20701 26-1090; P05107 23-700) (complex)” as the molecule, how does the percent reduction of KGYY15-FITC staining of NAMALWA cells [11] read?
Its percent reduction of KGYY15-FITC staining of NAMALWA cells is 29.4%.

With “recombinant CD11b/CD18 (R&D Systems cat# 4047-AM-050) (from UniProt P11215 17-1104; P05107 23-700) (complex)” as the molecule, how does the percent reduction of KGYY15-FITC staining of NAMALWA cells [11] read?
The percent reduction of KGYY15-FITC staining of NAMALWA cells was 22.7%.

B1: CD154: natural CD40-ligand, whole protein (protein, UniProt P27548 112-260, looked up)
CD40 ligand, soluble form: MQRGDEDPQIAAHVVSEANSNAASVLQWAKKGYYTMKSNLVMLENGKQLTVKREGLYYVYTQVTFCSNREPSSQRPFIVGLWLKPSSGSERILLKAANTHSSSQLCEQQSVHLGGVFELQAGASVFVNVTEASQVIHRVGFSSFGLLKL
For B1, which binding to integrin [12] is on record?
Its binding to integrin is “binds”.

And the binding to integrin [13]?
The binding to integrin was “binds”.

And the binding to integrin [14]?
The binding to integrin was “binds”.
